From ChEMBL document CHEMBL1166011, “A bastadin with potent and selective delta-opioid receptor binding affinity from the Australian sponge Ianthella flabelliformis” (J Nat Prod, 2010)
Active and inactive are the calls of the source. The rule behind the calls is not given here.

How the values were obtained:
Cavia porcellus [1] = species on record: Cavia porcellus; assay: Displacement of [3H]DPDPE from delta opioid receptor in guinea pig forebrain at 100 uM by beta plate scintillation counting
Summary of the method: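 Pooled guinea pig forebrain membranes, Tris·HCl pH 7.4 prep with 37 °C 45 min preincubation to remove endogenous ligands. 1 nM [3H]DPDPE, 315 µg membrane protein, 10 µM naloxone defines nonspecific binding; 90 min rt. Single 100 µM screen, 2% final DMSO. Glass fiber B filtration, scintillation counting. % activity = 100 − % control.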

Cavia porcellus [2] = species on record: Cavia porcellus; assay: Displacement of [3H]DAMGO from mu opioid receptor in guinea pig forebrain at 100 uM by beta plate scintillation counting
Summary of the method: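 Guinea pig forebrain membranes (pooled, homogenized in 50 mM Tris·HCl pH 7.4, preincubated 37 °C 45 min to strip endogenous ligands, washed). 1 nM [3H]DAMGO, 315 µg protein, nonspecific binding with 10 µM naloxone; 90 min rt. Compound at 100 µM in 2% final DMSO. Filtration onto glass fiber B mats. % activity = 100 − % control, specific binding.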

Cavia porcellus [3] = species on record: Cavia porcellus; assay: Displacement of [3H]U69593 from kappa opioid receptor in guinea pig cerebellum at 100 uM by beta plate scintillation counting; type: tissue-based
Summary of the method: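 Pooled guinea pig cerebellum membranes (Tris·HCl pH 7.4, endogenous ligands removed at 37 °C 45 min). 1 nM [3H]U69593, 190 µg protein, 10 µM naloxone for nonspecific binding; 90 min rt. Tested up to 100 µM, 2% final DMSO. Filtration onto glass fiber B mats presoaked in 0.01% polyethylenimine; % activity from specific binding.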

[4] = Displacement of [3H]DPDPE from delta opioid receptor in guinea pig forebrain by beta plate scintillation counting; set-up: species or system Cavia porcellus
Summary of the method: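 Delta binding on pooled guinea pig forebrain membranes with 1 nM [3H]DPDPE, 315 µg protein, 10 µM naloxone for nonspecific binding; 90 min rt, filtration onto glass fiber B mats. Concentration-response over 11 treatment levels, 2% final DMSO. IC50 and Ki from nonlinear least-squares fitting, model testing by ANOVA.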

Cavia porcellus [5] = species on record: Cavia porcellus; assay: Selectivity for guinea pig delta opioid receptor over guinea pig mu opioid receptor
Cavia porcellus [6] = species on record: Cavia porcellus; assay: Selectivity for guinea pig delta opioid receptor over guinea pig kappa opioid receptor
[7] = Displacement of [3H]U69593 from kappa opioid receptor in guinea pig cerebellum by beta plate scintillation counting
[8] = Displacement of [3H]DAMGO from mu opioid receptor in guinea pig forebrain by beta plate scintillation counting

| Compound | inhibition (Cavia porcellus [1]) | inhibition (Cavia porcellus [2]) | Activity (Cavia porcellus [3]) | IC50 [4] | Ki [4] | Selectivity ratio (Cavia porcellus [5]) | Selectivity ratio (Cavia porcellus [6]) | Ki [7] | Ki [8] |
| --- | --- | --- | --- | --- | --- | --- | --- | --- | --- |
| O=C1N/C=C/c2ccc(c(Br)c2)Oc2cc(ccc2OS(=O)(=O)O)CCNC(=O)/C(=N/O)C(O)c2cc(Br)c(c(Br)c2)Oc2cc(cc(Br)c2O)C/C1=N\O (stereo not given) | 86% | 39% | inactive |  |  |  |  |  |  |
| O=C1N/C=C/c2ccc(c(Br)c2)Oc2cc(ccc2OS(=O)(=O)O)CCNC(=O)/C(=N/O)Cc2cc(Br)c(c(Br)c2)Oc2cc(cc(Br)c2O)C/C1=N\O | 87% | 57% | inactive |  |  |  |  |  |  |
| O=C1NCC(O)c2ccc(c(Br)c2)Oc2cc(ccc2O)CCNC(=O)/C(=N/O)C(O)c2cc(Br)c(c(Br)c2)Oc2cc(cc(Br)c2OS(=O)(=O)O)C/C1=N\O (stereo not given) [BASTADIN 26] |  | inactive | inactive | 0.206 µM | 0.1 µM | > 1000 | > 1000 |  |  |
| C=CCN1CC[C@]23c4c5ccc(O)c4O[C@H]2C(=O)CC[C@@]3(O)[C@H]1C5 [NALOXONE] |  |  |  |  | 0.03 µM |  |  | 0.0026 µM | 0.0039 µM |
